Test results as given in ChEMBL document CHEMBL1811862, “Ieodomycins A-D, antimicrobial fatty acids from a marine Bacillus sp” (2011).
Values after ≈ are worked out from the molar mass of the structure shown.

Assays:
Type in all cases: functional
[1] = system: Saccharomyces cerevisiae; test: Antimicrobial activity against Saccharomyces cerevisiae KCTC 7913 after 48 hrs by broth dilution method; settings: KCTC 7913, 48 h
Method in brief: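 Yeast maltose broth, with twofold serial dilutions spanning 0.5–512.0 μg/mL in microtiter plates. An overnight yeast culture was adjusted to 1.5 × 10⁸ cfu/mL by the 0.5 McFarland standard and added to each well. Plates were held 48 h at 30 °C. MIC was the lowest concentration without visible turbidity.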

[2] = system: Escherichia coli; test: Antimicrobial activity against Escherichia coli KCTC 1923 after 24 hrs by broth dilution method; settings: KCTC 1923, 24 h
Method in brief: (§1)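 Twofold serial dilutions in nutrient broth (0.5–512.0 μg/mL) in microtiter plates. An overnight culture was adjusted to 1.5 × 10⁸ cfu/mL against the 0.5 McFarland standard and added to each dilution. Plates were incubated 24 h at 37 °C. MIC was the lowest concentration giving no visible growth (turbidity).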

[3] = system: Bacillus subtilis; test: Antimicrobial activity against Bacillus subtilis KCTC 1021 after 24 hrs by broth dilution method; settings: KCTC 1021, 24 h; method in brief: as §1

MIC [1] | MIC [2] | MIC [3] | SMILES
256 µg/mL (≈ 1220 µM) | 32 µg/mL (≈ 152 µM) | 32 µg/mL (≈ 152 µM) | C=C/C=C(\C)CC[C@@H]1C[C@H](O)CC(=O)O1 [IEODOMYCIN B]
256 µg/mL (≈ 1120 µM) | 32 µg/mL (≈ 140 µM) | 32 µg/mL (≈ 140 µM) | C[C@@H](O)CCC/C=C/C=C/[C@@H](O)CC(=O)O [IEODOMYCIN C]
256 µg/mL (≈ 1390 µM) | 32 µg/mL (≈ 174 µM) | 32 µg/mL (≈ 174 µM) | C[C@@H](O)CCC/C=C/C=C/C(=O)O [IEODOMYCIN D]
256 µg/mL (≈ 1060 µM) | 32 µg/mL (≈ 132 µM) | 32 µg/mL (≈ 132 µM) | C=C/C=C(\C)CC[C@@H](O)C[C@H](O)CC(=O)OC [IEODOMYCIN A]
